T cruzi inh = T. cruzi replication inhibition. T. cruzi beta-gal in NIH3T3, luminescence, 90 h. inhibition, % (test concentration not listed). 300,000 tested, 1.4% active. AID 1885;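 active means mean inhibition across valid replicates above about 55%, limit read from the data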;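 further: signal also drops with host cell toxicity which is not excluded here; 0% = plate median of DMSO wells and 100% = zero luminescence signal; higher percent means less beta-gal luminescence so fewer parasites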
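Material: NIH/3T3 host cells with β-galactosidase reporter T. cruzi; Input: 5,000 host fibroblasts per well; Medium: DMEM, 2% fetal bovine serum; Compound: 50 nL DMSO compound solution per well; Schedule: 3 h host attachment, then at least 90 h co-culture; Detection: luminescent β-galactosidase signal after 60 min lysis.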
Beta apoptosis = blocks beta cell apoptosis | INS-1E cytokine-induced death, ATP luminescence, 48 h; percent of positive-control rescue, neutral wells zero | protection from apoptosis, % (test concentration not listed) | 300,000 tested, 0.8% active | AID 435005;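 active means Every replicate reaches about 75%, or at least half do and their mean reaches it too, limit read from the data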;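 further: 0% = cytokine-treated negative control wells and 100% = positive control rescue; higher means more ATP so stronger rescue from cytokine killing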
Mot1-301 SUMO = inhibitors of SUMOylation pathway: yeast Mot1-301 growth rescue. S. cerevisiae Mot1-301 growth rescue, ATP luminescence, 38.5C; percent above DMSO median, 100 means doubled. growth rescue, % at 18.8 µM. 320,000 tested, 1% active. AID 2716;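 active means every valid replicate shows activation above 250% relative to neutral control wells; inactive means the rest, any valid replicate at or below 250%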;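 further: OY570 slx delta 5 strain wells were the positive control but not used for scaling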
Efflux pump mplx = blocks antifungal efflux pumps in multiplex yeast assay | S. cerevisiae Candida pump triplex, Nile Red efflux | inhibition, % at 10 µM | 330,000 tested, 0.44% active | AID 485275;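 active means plate passing quality check with inhibition over a set limit, or well fluorescence over plate mean plus 4 SD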;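 further: Nile Red retained in pooled yeast measured as flow cytometry median fluorescence; 0% = buffer negative control and 100% = Enniatin B positive control; higher means more Nile Red kept so more efflux inhibition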
CSC inhib = cancer stem cell inhibition. cancer stem cell-like cells viability, luminescence. inhibition, % at 7.5 µM. 300,000 tested, 1.1% active. AID 2717; in the data active means inhibition above about 75%; tested in HMLE shEcad cells
WT yeast gro inh = growth inhibition of WT yeast, mitochondrial fusion screen | inhibition, % at 10 µM | mitochondrial fusion phenotypic screen, WT strain | AID 1362 | 190,000 tested, 2.1% active; in the data active means inhibition above about 58%; tested in S. cerevisiae
* hit, by the source's call; ? = inconclusive; nt = not tested or not shown. This is a sample that favours compounds with a hit; in the whole collection about 4.8% have one here.

SMILES	T cruzi inh	Beta apoptosis	Mot1-301 SUMO	Efflux pump mplx	CSC inhib	WT yeast gro inh
CC(=O)n1nc(-c2ccccc2)nc1NCc1ccc(F)cc1	-10	-5	-17	0	-10	-8
COc1cc(NC(=O)Cn2ncc(Cl)c(Cl)c2=O)c(C)cc1[N+](=O)[O-]	85*	nt	nt	nt	nt	-2
Cc1nc2ccccn2c1C(=O)N/N=C/c1ccccc1	-16	nt	-10	0	nt	nt
CCCc1cc(C(=O)N2CCCC(Nc3ccc(C)c(C)c3)C2)n(C)n1 (stereo unspecified)	16	0	-5	0	-7	nt
CN1CCN(CCCOc2ccc(-c3ccccc3)cc2)CC1	56*	19	-6	0	49	nt
Cc1ccnc(N2CCCC(C(=O)NCc3cccs3)C2)n1 (stereo unspecified)	-5	-2	4	0	-1	-17
COc1ccc(OCC(=O)NNc2c3ccccc3nc3ccccc23)cc1	22	14	7	0	21	64*
O=C(CSc1nnnn1-c1cccc2ccccc12)Nc1ccc(N2CCOCC2)c(Cl)c1	73*	0	66	1	-5	12
COc1ccc(Cn2c(CCC(=O)NCCC(C)C)nc3ncccc3c2=O)cc1	6	-6	0	0	-2	nt
CCCc1cc(-c2nc(N)ncc2-c2ccc3c(c2)OCCCO3)c(O)cc1OC	58*	0	-30	0	173*	85*
COc1cc2c(cc1NC(=O)Nc1ccccc1)oc1ccccc12	40	11	38	0	-17	69*
Clc1ccc(-c2cc(-c3nnc4n3CCCCC4)c3ccccc3n2)cc1	9	100*	-11	-2	12	25
COc1ccc2ccccc2c1CNC(C)CCc1ccccc1 (stereo unspecified)	56*	nt	40	0	15	nt
CC1=NN(c2ccccc2)C(=O)/C1=C/C=C/c1ccc(N(C)C)cc1	6	nt	nt	nt	nt	54
Cc1ccc(CCSc2ccc(C(C)C)cc2)cn1	13	-8	87	0	nt	74*
C#CC(=O)N(c1ccc(OC)c(OC)c1)C(C(=O)NC1CCCC1)c1cccs1 (stereo unspecified)	26	50	33	0	10	3
Cc1ccc(C2CC(c3ccc(C)cc3)n3nc(N)nc3N2)cc1 (stereo unspecified)	29	103*	-6	0	nt	2
COc1ccc(OC)c(S(=O)(=O)N(C)CC(=O)Nc2ccccc2OC)c1	-5	-1	-3	0	-13	6
O=C(CCN1C(=O)/C(=C/c2cccs2)SC1=S)NC1=NCCS1	nt	-1	23	0	11	72*
O=C(O)C1C2C=CC(C2)C1C(=O)Nc1ccc(C(=O)N2CCCCC2)cc1 (stereo unspecified)	nt	nt	4	0	nt	68*
C/C(Cn1cnc([N+](=O)[O-])n1)=N\NC(=O)c1ccc(O)cc1O	55*	nt	-5	0	19	4
COc1ccc(CNC(=O)c2c(N)n(CCCN3CCOCC3)c3nc4ccccc4nc23)cc1	24	42	-17	0	83*	-6
CCC(C)[C@H](NC(=O)C1CC(=O)N(c2ccc(OC)cc2)C1)C(=O)NC1CCCC1 (stereo partly specified)	-9	-3	-8	0	3	nt
COc1ccccc1NC(=O)/C(=C\c1cccnc1)NC(=O)c1ccccc1	-9	-9	-8	0	-10	nt
Cc1[nH]n(-c2ccccc2)c(=O)c1N=Nc1cccc([N+](=O)[O-])c1	61*	-2	2	0	6	nt
SMILES	T cruzi inh	Beta apoptosis	Mot1-301 SUMO	Efflux pump mplx	CSC inhib	WT yeast gro inh
CCc1cccc(CC)c1NC(=S)NC(C)c1ccccc1 (stereo unspecified)	?	14	31	0	28	60*
CN(C)S(=O)(=O)c1cccc(C(=O)NCC2CCCO2)c1 (stereo unspecified)	-22	4	-4	0	1	97*
Cc1ccc(S(=O)(=O)N(C)Cc2ccccc2)cc1C(=O)N1CCCCC1	-4	1	336*	0	-2	nt
CN(C)Cc1c(C(=O)N/N=C/c2ccncc2)nnn1-c1nonc1N	12	3	40	0	0	nt
O=C(NNC(=O)c1ccccc1O)c1cc2ccccc2o1	-6	-9	255	0	-10	nt
COc1cc([N+](=O)[O-])ccc1NC(=O)COC(=O)c1c[nH]c(=O)[nH]c1=O	nt	-2	0	0	-15	nt

Bioassay records from PubChem.
